Active and inactive are the calls of the source. The rule behind the calls is not given here.
Assays:
[1] = target: T1, Peroxisome proliferator-activated receptor gamma (Homo sapiens) (UniProt P37231); experiment: Agonist activity at human PPARgamma in 8 day differentiated human SGBS cells assessed as decrease in […] gene expression at 2 uM incubated for 24 hrs by SYBR-green based qPCR analysis
T1 sequence (whole entry): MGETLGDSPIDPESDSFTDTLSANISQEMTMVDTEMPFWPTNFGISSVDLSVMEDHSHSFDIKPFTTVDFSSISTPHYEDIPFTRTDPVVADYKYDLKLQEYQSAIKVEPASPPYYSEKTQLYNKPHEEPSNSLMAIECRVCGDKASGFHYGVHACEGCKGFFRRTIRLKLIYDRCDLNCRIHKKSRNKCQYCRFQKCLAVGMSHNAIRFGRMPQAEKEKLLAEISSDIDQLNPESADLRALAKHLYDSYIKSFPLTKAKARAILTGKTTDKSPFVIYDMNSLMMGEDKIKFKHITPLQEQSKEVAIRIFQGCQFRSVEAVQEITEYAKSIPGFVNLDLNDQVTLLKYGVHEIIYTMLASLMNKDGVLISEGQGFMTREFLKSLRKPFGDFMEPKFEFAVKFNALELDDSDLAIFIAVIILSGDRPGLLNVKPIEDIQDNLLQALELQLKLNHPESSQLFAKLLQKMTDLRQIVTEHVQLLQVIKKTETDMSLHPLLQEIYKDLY

[2] = Cytotoxicity against African green monkey COS-1 cells assessed as cell viability at EC50 concentration for PPAR activation assay by LDH assay; type: cell-based; details: chlorocebus aethiops, read-out: Activity
How it was run: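 Assayed in the same COS-1 cultures as the Gal4-LBD PPAR reporter assays. Lactate dehydrogenase released into the medium was measured with a commercial kit per the maker's protocol. Absorbance was read at 492/750 nm.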

[3] = target: T1, Peroxisome proliferator-activated receptor gamma (Homo sapiens); experiment: Agonist activity at human PPARgamma in 8 day differentiated human SGBS cells assessed as decrease in TNF gene expression at 2 uM incubated for 24 hrs by SYBR-green based qPCR analysis
[4] = target: T1, Peroxisome proliferator-activated receptor gamma (Homo sapiens); experiment: Agonist activity at human PPARgamma in 8 day differentiated human SGBS cells assessed as decrease in CXCL1 gene expression at 2 uM incubated for 24 hrs by SYBR-green based qPCR analysis
[5] = Cytotoxicity against African green monkey COS-1 cells assessed as cell viability at EC50 concentration for PPAR activation assay by XTT assay; type: cell-based; details: chlorocebus aethiops, read-out: Activity
How it was run: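 Run on COS-1 cells treated in parallel with the Gal4-LBD PPAR reporter assays. Metabolic NAD(P)H flux was measured by kit XTT assay per the maker's protocol. Absorbance was read at 450/690 nm.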

[6] = target: T1, Peroxisome proliferator-activated receptor gamma (Homo sapiens); experiment: Agonist activity at human PPARgamma in 8 day differentiated human SGBS cells assessed as decrease in CXCL5 gene expression at 2 uM incubated for 24 hrs by SYBR-green based qPCR analysis
[7] = target: T1, Peroxisome proliferator-activated receptor gamma (Homo sapiens); experiment: Agonist activity at human PPARgamma in 8 day differentiated human SGBS cells assessed as decrease in IL-1 beta gene expression at 2 uM incubated for 24 hrs by SYBR-green based qPCR analysis
[8] = target: T2, Peroxisome proliferator-activated receptor alpha (Homo sapiens, UniProt Q07869); experiment: Agonist activity at recombinant human PPARalpha LBD (168 to 468 residues) expressed in African green monkey COS-1 cells incubated for 18 hrs by luciferase reporter gene assay; type: cell-based
T2 sequence (Q07869 whole entry): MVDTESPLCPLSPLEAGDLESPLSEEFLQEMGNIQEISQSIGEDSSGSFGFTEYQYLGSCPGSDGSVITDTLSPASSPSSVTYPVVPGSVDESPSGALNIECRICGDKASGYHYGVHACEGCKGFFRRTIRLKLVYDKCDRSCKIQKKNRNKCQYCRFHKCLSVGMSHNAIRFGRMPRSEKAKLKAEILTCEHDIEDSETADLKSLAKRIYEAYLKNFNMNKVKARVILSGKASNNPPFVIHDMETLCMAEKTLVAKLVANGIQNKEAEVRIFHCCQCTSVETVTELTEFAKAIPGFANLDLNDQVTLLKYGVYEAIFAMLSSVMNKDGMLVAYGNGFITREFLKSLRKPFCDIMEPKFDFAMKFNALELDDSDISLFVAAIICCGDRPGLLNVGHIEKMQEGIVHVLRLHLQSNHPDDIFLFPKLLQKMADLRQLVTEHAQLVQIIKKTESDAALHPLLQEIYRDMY
How it was run: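 Transient Gal4 one-hybrid assay in COS-1 cells (7×10^4 per well), transfected 24 h after seeding. Plasmids were Gal4-DBD fused to the human nuclear receptor LBD, a 5×UAS-SV40 luciferase reporter and pRL-CMV Renilla control. Ligand in DMSO (final 0.1%) was added 5 h post-transfection. Dual-luciferase activity was read after 18 h, expressed as RLU, from three biological replicates in quadruplicate.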

| Activity [1] | Activity [3] | Activity [4] | Activity [6] | Activity [7] | EC50 [8] | Structure (SMILES) | viability [2] | viability [5] |
| --- | --- | --- | --- | --- | --- | --- | --- | --- |
| inactive | inactive | inactive | inactive | inactive | – | CN(CCOc1ccc(CC2SC(=O)NC2=O)cc1)c1ccccn1 (configuration not stated) [ROSIGLITAZONE] | > 95% | > 95% |
| – | – | – | – | – | 35 µM | CCCCCCCCCCCCCCCC(=O)O [PALMITIC ACID] | > 95% | > 90% |
| – | – | – | – | – | – | Cc1cccc(Nc2cc(Cl)nc(SCC(=O)O)n2)c1C [PIRINIXIC ACID] | > 95% | > 95% |
